# Source: ChEMBL document CHEMBL1158389, “Highly twisted adamantyl arotinoids: synthesis, antiproliferative effects and RXR transactivation profiles” (Eur J Med Chem, 2009)
# pIC50: −log10 of the molar value. Active and inactive are the calls of the source. The calls are words filed in the database; no cut-off is given here.
# Experiments:
# [1] = system: Jurkat; experiment: Antiproliferative activity against human Jurkat T cells at 2 uM after 48 hrs by MTT assay; type: functional, cell-based
# Summary of the method: (§1)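 Jurkat T cells were resuspended at 10^5 cells/mL in RPMI with 0.5% FBS (10,000/well) and seeded immediately before dosing at 62.5 nM–2 μM for two days. Viability was read by MTT (4 h, 37 °C), formazan dissolved in 10% SDS/10 mM HCl, A595 with cell-free background subtracted. Values are relative to DMSO controls (≤0.1% v/v); at least two experiments in triplicate.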
# [2] = target: T1, Retinoic acid receptor beta (Homo sapiens) (UniProt P10826); experiment: Transactivation of Gal4-LBD fused human RARbeta (169 to 448) transfected in african green monkey CV1 cells assessed as luciferase activity at 2 uM after 6 hrs by Dual-light chemiluminescent assay; type: cell-based; details: CV-1
# T1 sequence (whole entry): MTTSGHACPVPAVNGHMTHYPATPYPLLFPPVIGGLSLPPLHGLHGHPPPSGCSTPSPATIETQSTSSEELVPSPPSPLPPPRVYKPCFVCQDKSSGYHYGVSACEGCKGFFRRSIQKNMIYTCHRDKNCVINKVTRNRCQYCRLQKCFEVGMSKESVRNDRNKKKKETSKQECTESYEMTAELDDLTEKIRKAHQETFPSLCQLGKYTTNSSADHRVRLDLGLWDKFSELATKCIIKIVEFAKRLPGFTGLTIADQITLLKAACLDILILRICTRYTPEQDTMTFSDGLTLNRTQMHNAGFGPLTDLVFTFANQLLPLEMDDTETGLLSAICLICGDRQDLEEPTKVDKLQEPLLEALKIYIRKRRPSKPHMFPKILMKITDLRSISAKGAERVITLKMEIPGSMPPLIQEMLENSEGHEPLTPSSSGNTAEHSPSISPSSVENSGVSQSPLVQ
# Summary of the method: (§2)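 Transfected CV-1 cells carried Gal4-LBD constructs: hRARα 156–462, hRARβ 169–448, hRARγ 178–454 or mRXRα 218–467. Transfection used 10 ng Gal4-LBD, 100 ng UAS-luciferase and 25 ng β-gal vector. After 16 h the medium was changed to 5% charcoal-treated FBS. Cells were stimulated with 2 μM analog for 6 h (RARα, RARβ, RXRα) or 20 h (RARγ). Reference agonists were 1 μM atRA (RARα) and 1 μM 9cRA (RXRα). Luciferase and β-galactosidase were read by chemiluminescence.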
# [3] = target: T2, Retinoic acid receptor alpha (Homo sapiens) (UniProt P10276); experiment: Inhibition of transactivation activity of Gal4-LBD fused human RARalpha (156 to 454) transfected in atRA-stimulated african green monkey CV1 cells at 4 uM after 6 hrs by Dual-light chemiluminescent assay; type: cell-based; details: CV-1
# T2 sequence (whole entry): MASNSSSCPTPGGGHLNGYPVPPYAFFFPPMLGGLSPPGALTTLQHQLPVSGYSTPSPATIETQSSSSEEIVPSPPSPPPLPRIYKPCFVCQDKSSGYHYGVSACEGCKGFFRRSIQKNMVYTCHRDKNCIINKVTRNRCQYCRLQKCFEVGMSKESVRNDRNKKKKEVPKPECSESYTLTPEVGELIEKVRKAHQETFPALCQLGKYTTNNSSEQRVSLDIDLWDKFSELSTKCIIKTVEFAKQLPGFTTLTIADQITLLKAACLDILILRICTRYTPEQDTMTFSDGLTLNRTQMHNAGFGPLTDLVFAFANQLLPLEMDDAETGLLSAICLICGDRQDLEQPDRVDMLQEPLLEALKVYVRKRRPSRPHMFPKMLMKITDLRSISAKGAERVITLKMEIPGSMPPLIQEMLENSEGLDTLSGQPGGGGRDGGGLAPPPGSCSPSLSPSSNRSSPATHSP
# Summary of the method: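 Gal4 DBD (1–147) was fused to hRARα (156–462) or hRARβ (169–448) LBD. CV-1 cells (20,000/well) were co-transfected with 10 ng Gal4-LBD, 100 ng UAS-luciferase and 25 ng β-gal vector. After 16 h the medium was replaced with medium containing 5% charcoal-treated FBS. Cells got atRA plus test compound at 10-, 40- or 200-fold excess (0.2, 0.8, 4 μM) for 6 h. Luciferase and β-galactosidase were read by chemiluminescence.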
# [4] = system: MDA-MB-468; experiment: Antiproliferative activity against human MDA-MB-468 cells at 4 uM after 48 hrs by MTT assay; type: functional; details: MDA-MB-468, 48 h
# Summary of the method: (§3)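 Epithelial cancer lines came from ATCC and were seeded the day before in complete medium: PC-3, SkOV3 and A549 at 3,000/well; MiaPaCa-2 and BxPC-3 at 4,000; T-47D and MDA-MB-468 at 5,000. Medium was switched to 0.5% FBS just before exposure to 4 μM. Read-out was MTT (4 h, 37 °C), SDS/HCl solubilisation, A595 minus cell-free blank. Growth inhibition was taken versus DMSO (≤0.1% v/v) controls, ≥2 experiments in triplicate.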
# [5] = system: PC-3; experiment: Antiproliferative activity against human PC3 cells at 4 uM after 48 hrs by MTT assay; type: functional; details: PC-3, 48 h; summary of the method: as §3
# [6] = system: T47D; experiment: Antiproliferative activity against human T47D cells at 4 uM after 48 hrs by MTT assay; type: functional; summary of the method: as §3
# [7] = system: MIA PaCa-2; experiment: Antiproliferative activity against human MIAPaCa2 cells at 4 uM after 48 hrs by MTT assay; type: functional; details: MIA PaCa-2, 48 h; summary of the method: as §3
# [8] = system: Jurkat; experiment: Antiproliferative activity against human Jurkat T cells after 48 hrs by MTT assay
# [9] = target: T3, Retinoic acid receptor RXR-alpha (Mus musculus) (UniProt P28700); experiment: Transactivation of Gal4-LBD fused mouse RXRalpha (218 to 467) transfected in african green monkey CV1 cells assessed as luciferase activity at 2 uM after 6 hrs by Dual-light chemiluminescent assay relative to LGD1069; type: cell-based; details: CV-1
# T3 sequence (whole entry): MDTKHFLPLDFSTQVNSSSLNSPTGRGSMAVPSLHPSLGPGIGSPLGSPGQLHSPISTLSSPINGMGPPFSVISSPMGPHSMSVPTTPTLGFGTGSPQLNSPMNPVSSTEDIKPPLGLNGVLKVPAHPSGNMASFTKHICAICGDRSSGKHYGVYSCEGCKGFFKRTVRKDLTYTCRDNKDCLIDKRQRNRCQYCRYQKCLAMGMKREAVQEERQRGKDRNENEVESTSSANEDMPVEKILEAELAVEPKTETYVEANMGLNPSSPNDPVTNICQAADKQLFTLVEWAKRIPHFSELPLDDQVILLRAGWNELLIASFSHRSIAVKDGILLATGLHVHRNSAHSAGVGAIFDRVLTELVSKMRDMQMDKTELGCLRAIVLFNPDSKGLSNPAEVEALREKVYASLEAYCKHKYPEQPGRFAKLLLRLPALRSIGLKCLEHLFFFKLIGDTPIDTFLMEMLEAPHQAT
# [10] = target: T3, Retinoic acid receptor RXR-alpha (Mus musculus); experiment: Transactivation of Gal4-LBD fused mouse RXRalpha (218 to 467) transfected in african green monkey CV1 cells assessed as luciferase activity at 2 uM after 6 hrs by Dual-light chemiluminescent assay relative to 9-cis-retinoic acid; type: cell-based; details: CV-1; summary of the method: as §2
# [11] = system: Jurkat; experiment: Antiproliferative activity against human Jurkat T cells at 62.5 nM after 48 hrs by MTT assay; type: functional, cell-based; summary of the method: as §1
Activity [2],inhibition [3],pIC50 [8],Activity [9],Activity [10],Structure (SMILES),Activity [1],inhibition at 4 µM [4],inhibition at 4 µM [5],inhibition at 4 µM [6],inhibition at 4 µM [7],Activity [11]
inactive,43.7%,–,–,–,COCCOCOc1cc(C)c(-c2ccc(CC(=O)O)cc2Cl)cc1C12CC3CC(CC(C3)C1)C2,Active,25.3%,52.2%,27.6%,6.3%,–
inactive,27%,6.15,45%,45%,COCCOCOc1cc(C)c(-c2ccc3cc(C(=O)O)ccc3c2Cl)cc1C12CC3CC(CC(C3)C1)C2,–,49.9%,97.6%,46.1%,63.7%,inactive
